Screening data: PubChem, several laboratories
The list is not random: actives were taken first. Their share in the collection is about 2.4%.
Autophagy mod: autophagy modulators in MEF cells, primary screen, imaging, high-content, MEF GFP-LC3. MEF GFP-LC3 puncta imaging; test concentration mostly 10 µM. calls only at 10 µM (by protocol). hit rate 0.98% among 190,000;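 active means percentage of spot-positive cells more than 3 SD above its plate mean, without a fluorescence outlier flag or 80% toxicity; inconclusive means no clear call, values can overlap the other calls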;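 further: spot-positive cell cutoff set from DMSO-treated cells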
L929 necroptosis: inhibitors of zVAD-triggered necroptosis, primary screen, L929 cells | L929 zVAD necroptosis rescue, ATP luminescence, 24 h; with zVAD 60 µM | viability rescue, % at 10 µM | hit rate 0.38% among 220,000;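 active means activation, scaled between plate controls, above about 75%, limit read from the data; inactive means activation under that limit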;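 further: 0% = zVAD with DMSO and 100% = DMSO alone without zVAD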
TNF necrop inh: inhibitors of TNF-alpha triggered necroptosis, primary screen, cell-based, Jurkat FADD-/-, single concentration; Jurkat FADD-/- TNF necroptosis rescue, ATP luminescence, 24 h; 0 = TNF only, 100 = no-TNF cells; activation (protection from cell death), % at 10 µM; hit rate 0.068% among 220,000; AID 463075, 2010;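 active means activation, meaning protection from cell death, of at least 50% relative to plate controls; inactive means activation below 50%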;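 further: necroptosis triggered by 40 ng/mL TNF-alpha added together with compound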
Dynein cargo inh: inhibitors of GR-EGFP nuclear translocation, primary screen, dynein cargo transport inhibitor project, imaging, high-content, 3617.4 mouse cells. test concentration mostly 20 µM; stimulated with dexamethasone, 1 µM; stronger effect = lower value. z-score, hits read low. hit rate 0.47% among 220,000. AID 1381, 2008;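 active means plate z-score of nuclear minus cytoplasmic receptor signal below a set negative limit, without overly bright fluorescence or cell loss, cut at about -3.5 in these data, passing the limit was not always enough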;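 further: z-score of nuclear minus cytoplasmic ring GR-EGFP intensity difference per well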
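Also added – dexamethasone, 1.0 µM final · Buffer or medium – tet-free, stripped-serum medium · Schedule – induction 48 h, compound 1 h, agonist 30 min · Detection – formaldehyde fixation, Hoechst nuclear stain, 10x automated fluorescence imaging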
MDM2 E3 inh: MDM2-luciferase reporter signal enhancers, primary screen, MDM2 E3 ligase inhibitor project, cell-based, luminescence, 1536-well | E3 ubiquitin-protein ligase Mdm2 (Homo sapiens), Q00987 | hit rate 0.11% among 210,000 | cell-based MDM2 ubiquitination luciferase reporter, 2 h; 0 = plate control, 100 = twice control, blank-subtracted | signal enhancement, % at 5 µM;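 active means signal enhancement of 30% or more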;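 further: luminescence tracks abundance of the self-degrading MDM2-luciferase fusion protein; higher signal means inhibition of MDM2 E3 ligase activity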
Target sequence (Q00987 whole entry, looked up, the tested form may be a part): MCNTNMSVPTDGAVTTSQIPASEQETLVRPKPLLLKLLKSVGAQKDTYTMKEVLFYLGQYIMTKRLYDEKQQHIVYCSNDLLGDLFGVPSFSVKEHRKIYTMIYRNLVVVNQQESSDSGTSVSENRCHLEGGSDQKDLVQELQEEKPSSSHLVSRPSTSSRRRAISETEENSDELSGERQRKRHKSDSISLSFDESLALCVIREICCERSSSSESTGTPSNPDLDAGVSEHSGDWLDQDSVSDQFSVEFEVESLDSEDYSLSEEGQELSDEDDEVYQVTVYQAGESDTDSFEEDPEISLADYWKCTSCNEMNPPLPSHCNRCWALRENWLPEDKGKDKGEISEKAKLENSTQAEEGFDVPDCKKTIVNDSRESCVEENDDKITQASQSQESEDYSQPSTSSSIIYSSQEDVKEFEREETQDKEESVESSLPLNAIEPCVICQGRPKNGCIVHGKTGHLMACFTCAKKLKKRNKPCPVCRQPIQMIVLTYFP
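Assay system: mammalian cells stably expressing self-ubiquitinating, self-degrading MDM2 E3–luciferase fusion. Quantity: 2000 cells in each well. Medium: DMEM culture medium. Compound dosing: single-point 5 µM. Timing: cell settling 4 h, compound treatment 2 h, both 37 °C. Technique: luciferase luminescence. Read-out basis: percent signal gain over controls, blank-subtracted. Benchmarks: plate controls and plate blanks.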
Hck Nef HTS: inhibitors of Nef-activated human Hck kinase, primary screen, biochemical, Z-Lyte FRET, 384-well, Hck-YEEI; inhibition, % at 20 µM; Tyrosine-protein kinase HCK (Homo sapiens), P08631; AID 463187, 2010; Recombinant Hck-YEEI plus Nef, Z-Lyte FRET kinase assay; hit rate 0.68% among 220,000;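 active means Hck-Nef kinase inhibition above about 50%, limit read from the data; inactive means inhibition below that limit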;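 further: 0% = DMSO with Hck plus Nef and 100% = Hck alone without Nef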
Dynein inh conf: dynein cargo transport inhibitors, GR-EGFP translocation, confirmation, imaging, high-content imaging, GR-EGFP cells | 3617.4 GR-EGFP nuclear translocation imaging, dexamethasone-induced | calls only at 20 µM | AID 463116, 2010 | hit rate 69% among 1,000 | shares compounds with Dynein cargo inh;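 active means inhibition of receptor movement into the nucleus at or above a set limit in both runs, with normal cell brightness and cell count; inconclusive means limit reached in only one run, brightness and count normal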;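 further: dexamethasone at 1 µM final in well for 30 min; nuclear minus cytoplasmic GR-EGFP mean intensity difference in channel 2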
Active calls of the source: *.

For Cc1cc(C)cc(N=Cc2[nH]c3ccc(Br)c(Cl)c3c2O)c1 the results were Autophagy mod inconclusive, L929 necroptosis 1, TNF necrop inh -1, Dynein cargo inh -9.1, Hck Nef HTS 7 and Dynein inh conf active.
Screening O=S(=O)(NCc1ccco1)c1ccc(Cl)nc1 returned Autophagy mod inactive, L929 necroptosis 0, TNF necrop inh 1, Dynein cargo inh 1.1, MDM2 E3 inh -5 and Hck Nef HTS 7.
For CCc1ccccc1NC(=O)CN(c1cccc(OC)c1)S(C)(=O)=O the results were Autophagy mod inactive, L929 necroptosis 0, TNF necrop inh 0, Dynein cargo inh -0.22, MDM2 E3 inh 5 and Hck Nef HTS -1.
`Cc1c(-n2cc(C(=O)c3cc(Br)ccc3O)cc(C#N)c2=O)c(=O)n(-c2ccccc2)n1C` gave Autophagy mod inactive, L929 necroptosis 0, TNF necrop inh -1, Dynein cargo inh -1.3, MDM2 E3 inh 0 and Hck Nef HTS 21.
For O=C(Nc1ccc(Cl)c(Cl)c1)Nc1ccc([N+](=O)[O-])cn1 the results were L929 necroptosis 0, TNF necrop inh 2, Dynein cargo inh -0.45, MDM2 E3 inh -10 and Hck Nef HTS 33.
CN1CCN(C2=CC3=CC(=C(C#N)C#N)CCC3CC2)CC1 (configuration not stated) was read as Autophagy mod active, L929 necroptosis 1, TNF necrop inh 2, Dynein cargo inh -3.8*, MDM2 E3 inh -23, Hck Nef HTS 0 and Dynein inh conf inactive.
For O=c1nc2s/c(=C\c3ccc(-c4ccccc4[N+](=O)[O-])o3)c(=O)n2nc1-c1ccccc1 the results were Autophagy mod inactive, L929 necroptosis 1, TNF necrop inh -1, Dynein cargo inh -0.91, MDM2 E3 inh -3 and Hck Nef HTS 14.
For COc1ccccc1-c1nnc(Sc2nc([N+](=O)[O-])nn2C)o1 the results were Autophagy mod inactive, L929 necroptosis -2, TNF necrop inh -12, Dynein cargo inh -4.1*, MDM2 E3 inh 2, Hck Nef HTS 2 and Dynein inh conf active.
For O=C(Nc1ccc(Cl)cn1)Nc1ccccc1Cl the results were Autophagy mod inactive, L929 necroptosis 73, TNF necrop inh 2, Dynein cargo inh -0.88, MDM2 E3 inh 3 and Hck Nef HTS 2.
`CCOC(=O)c1cnc2c(F)ccc(F)c2c1Sc1ccccc1` gave L929 necroptosis 1, TNF necrop inh -7, Dynein cargo inh -4*, MDM2 E3 inh -17, Hck Nef HTS 7 and Dynein inh conf active.
For COC(=O)c1cc(Cl)c(NC(=O)c2cc3ccccc3o2)cc1OC the results were Autophagy mod inactive, L929 necroptosis 0, TNF necrop inh -3, Dynein cargo inh 0.6, MDM2 E3 inh -4 and Hck Nef HTS 2.
`CC(C1CCN(Cc2cn(C)nc2-c2cccc(Cl)c2)CC1)N1CCOCC1` (configuration not stated) gave Autophagy mod inactive, L929 necroptosis 0, TNF necrop inh 2, Dynein cargo inh -0.35, MDM2 E3 inh 4 and Hck Nef HTS -7.
Screening C=CCS(=O)(=O)c1nc2ccccc2s1 returned Autophagy mod inactive, L929 necroptosis 0, TNF necrop inh 1, Dynein cargo inh -5.4*, MDM2 E3 inh -14, Hck Nef HTS -2 and Dynein inh conf inactive.
`Cc1nc(COC(=O)c2cc(O)c3ccccc3c2O)cs1` gave Autophagy mod inactive, L929 necroptosis 1, TNF necrop inh -3, Dynein cargo inh -3.6*, MDM2 E3 inh -7, Hck Nef HTS -15 and Dynein inh conf inactive.
For Cc1cc(NCCN2CCCCC2)n2c(nc3ccccc32)c1C#N the results were Autophagy mod inactive, L929 necroptosis 1, TNF necrop inh 0, Dynein cargo inh 0.069, MDM2 E3 inh -11 and Hck Nef HTS 29.
Cc1nc(-c2ccccc2)sc1-c1ccnn1C was read as Autophagy mod inactive, L929 necroptosis 1, TNF necrop inh -1, Dynein cargo inh -0.25, MDM2 E3 inh -17 and Hck Nef HTS 29.
CC(C)(C)c1ccc(NC(=O)N2CCCN(c3ccc([N+](=O)[O-])cn3)CC2)cc1 was read as L929 necroptosis 3, TNF necrop inh -6, Dynein cargo inh -0.5, MDM2 E3 inh -4 and Hck Nef HTS 18.
`O=C(NCc1ccccc1)C1=C[C@H](c2coc3ccccc3c2=O)C[C@H](OCCCCO)O1` gave Autophagy mod inactive, L929 necroptosis 0, TNF necrop inh -3, Dynein cargo inh 0.78 and Hck Nef HTS 2.
`CN1COc2ccc3ccccc3c2C1` gave Autophagy mod inactive, L929 necroptosis -1, TNF necrop inh 0, Dynein cargo inh 3.1, MDM2 E3 inh -14 and Hck Nef HTS 3.
Screening CO/N=C(/C)CCS(=O)(=O)c1ccccc1 returned Autophagy mod inactive, L929 necroptosis 1, TNF necrop inh 0, Dynein cargo inh 0.24, MDM2 E3 inh -6 and Hck Nef HTS 23.
`COC(=O)c1ccc(N=Cc2c(C(F)(F)F)[nH]n(C)c2=O)cc1` gave Autophagy mod inactive, L929 necroptosis 2, TNF necrop inh 0, Dynein cargo inh -0.52, MDM2 E3 inh -6 and Hck Nef HTS 15.
COc1ccc(OC)c(CCNC(=O)Cn2sc3nc(C)cc(C)c3c2=O)c1 was read as Autophagy mod inactive, L929 necroptosis 0, TNF necrop inh -3, Dynein cargo inh -4.1*, MDM2 E3 inh -4, Hck Nef HTS -3 and Dynein inh conf active.
CC1(C)Cc2c(C#N)c(NC3CCCCC3)nc(-c3ccco3)c2CO1 was read as Autophagy mod inactive, L929 necroptosis 0, TNF necrop inh 1, Dynein cargo inh -4.3*, MDM2 E3 inh -16, Hck Nef HTS 35 and Dynein inh conf inactive.
O=C(CCN1Cc2ccccc2C1)c1ccc2c(c1)OCCO2 was read as Autophagy mod inactive, L929 necroptosis 0, TNF necrop inh -4, Dynein cargo inh -3.6*, MDM2 E3 inh -14, Hck Nef HTS 0 and Dynein inh conf inconclusive.
